TMEM16A act: activates or potentiates the mouse TMEM16A chloride channel; HEK293 TMEM16A/YFP-H148Q/I152L, iodide quench fluorescence; hits give low values; AID 623877; B-score at 10 µM; Q8BHY3; 340,000 compounds, 0.3% hits;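 active = fluorescence-ratio B-score plate-corrected deviation score at least 3 library SD below zero, with starting fluorescence score within 5 deviations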;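 also: channel opened by trigger with iodide after compound preincubation; score built on the fluorescence ratio of max minus min over baseline; more negative score means more quench and so TMEM16A activation or potentiation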
TMEM16A inh: inhibitors of mouse TMEM16A calcium-activated chloride channel; Q8BHY3; HEK293 TMEM16A/YFP iodide influx fluorescence, ionomycin; normalized B-score (activity score, 25-100; higher = stronger inhibition) at 10 µM; 310,000 compounds, 1.2% hits; AID 588511;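 active = ratio plate-corrected score three or more library SD toward inhibition, starting fluorescence score within five deviations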;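 also: score derived from kinetic fluorescence span divided by baseline fluorescence per well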
TAAR1 ag: human TAAR1 agonism. 360,000 compounds, 0.99% hits. CHO RD-HGA16 TAAR1, Fluo-8 calcium fluorescence; vehicle wells 0%, saturating PEA agonist 100%. activation, % at 3 µM;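 active = activation above the mean activation of all test compounds in the run plus 3 SD, cut at about 38% in these data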
Target sequence (Q96RJ0 whole entry, looked up): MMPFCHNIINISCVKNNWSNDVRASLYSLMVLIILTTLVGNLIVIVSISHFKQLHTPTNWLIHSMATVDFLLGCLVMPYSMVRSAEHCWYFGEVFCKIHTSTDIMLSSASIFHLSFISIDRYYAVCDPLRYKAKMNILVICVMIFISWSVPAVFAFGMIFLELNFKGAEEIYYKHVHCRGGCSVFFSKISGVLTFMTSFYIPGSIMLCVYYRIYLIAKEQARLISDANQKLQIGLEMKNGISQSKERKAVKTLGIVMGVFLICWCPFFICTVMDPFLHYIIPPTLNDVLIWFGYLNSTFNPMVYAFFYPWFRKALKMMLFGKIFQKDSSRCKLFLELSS
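test system = CHO RD-HGA16 cells carrying human TAAR1 plus Gα16 | schedule = 17-24 h seeding, 75 min 37 °C dye, 30 min RT | compound dosing = 3 µM single concentration | control set = DMSO and PEA EC100 | replicates = n 1 | signal = Fluo-8 fluorescence, 5 s baseline then 140 s kinetic read | measure = percent activation vs PEA EC100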
CRFBP-R2 block: antagonists of CRF-binding protein/CRF-R2 receptor complex. inhibition, % at 11.8 µM. AID 588475. HEK293 CRF-R2/CRF-BP, CRF-induced calcium fluorescence. 350,000 compounds, 0.59% hits;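 active = inhibition of the ligand-induced calcium signal above about 50% at the single tested concentration, limit read from the data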
CRFBP-R2 agonist: CRF-BP/CRF-R2 complex agonism | HEK293 CRF-R2/CRF-BP, calcium dye fluorescence (FLIPR); percent of saturating CRF peptide response | activation, % at 13.2 µM | 350,000 compounds, 0.46% hits | AID 588473;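 active = activation of at least 50%, plus an integration ratio under a set limit after plate pattern correction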;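 also: plate controls were neutral control wells without compound for no effect and CRF at EC100 for full effect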
TAAR1 antag: human TAAR1 antagonism; Q96RJ0; AID 624466; 360,000 compounds, 1.5% hits; inhibition, % at 3 µM; CHO RD-HGA16 TAAR1, Fluo-8 calcium fluorescence, antagonist;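 active = inhibition above a per-plate cutoff, the mean inhibition of test compounds on that plate plus 3 SD, cut at about 49% in these data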;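 also: 0% = DMSO plus EC80 beta-PEA response and 100% = DMSO alone without agonist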
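Test system: CHO RD-HGA16 cells bearing hTAAR1 | Reagent: β-PEA, EC80 | Compound dosing: 3 µM, single point | Schedule: Dye loading 75 min at 37 °C, then 30 min room temperature | Signal: Calcium fluorescence with Fluo-8 | Evaluation: Percent inhibition of PEA-evoked calcium signal, max/basal emission ratio | Control set: DMSO-only wells and EC80 β-PEA-stimulated wells | Repeats: Singlicate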
* marks the source's active call; other numbers are inactive results. Shown are actives, neighbours in structure and some others; about 3.9% of the full set was active somewhere.

Results for O=[N+]([O-])/C=C\c1ccc(N2CCCC2)c(F)c1 ?
TMEM16A act: inactive; CRFBP-R2 block: -89; CRFBP-R2 agonist: 106*

Results for Cc1ccc(C(=O)Nc2ccc(Br)c(C(F)(F)F)c2)cc1 ?
TMEM16A act: inactive; TMEM16A inh: 100*; TAAR1 ag: 4; CRFBP-R2 block: -6; CRFBP-R2 agonist: 6; TAAR1 antag: 13

How did O=C(N[C@@H](Cc1ccccc1)C(=O)OCc1ccccc1)c1nc[nH]c1C(=O)N1CCc2ccccc2C1 do in these assays?
TMEM16A act: inactive; TMEM16A inh: inactive; TAAR1 ag: 7; CRFBP-R2 block: 3; CRFBP-R2 agonist: 0; TAAR1 antag: 59*

What do the screens show for `CN1C(=O)Cc2cc(S(=O)(=O)NCc3cccs3)ccc21`?
TMEM16A act: inactive; TMEM16A inh: inactive; TAAR1 ag: 10; CRFBP-R2 block: 1; CRFBP-R2 agonist: -1; TAAR1 antag: 11

How did CCOc1ccc(C(=O)COC(=O)Cn2[nH]c(=O)c3ccccc3c2=O)cc1 do in these assays?
TAAR1 ag: 4; CRFBP-R2 block: 27; CRFBP-R2 agonist: -2; TAAR1 antag: 5

How did Cc1ccc(S(=O)(=O)c2ccc(Cl)cc2)cc1S(=O)(=O)NC(C)C(=O)O (stereo not given) do in these assays?
TMEM16A act: inactive; TMEM16A inh: inactive; TAAR1 ag: 1; CRFBP-R2 block: 9; CRFBP-R2 agonist: -2; TAAR1 antag: 0

What do the screens show for `N=c1sccn1CC(=O)NC(c1ccccc1)c1ccccc1`?
TMEM16A act: inactive; TMEM16A inh: inactive; TAAR1 ag: 2; CRFBP-R2 block: 1; CRFBP-R2 agonist: -2; TAAR1 antag: -30

How did COc1ccccc1CNc1nc(NCc2ccccc2)nc2ccsc12 do in these assays?
TAAR1 ag: 50*; TAAR1 antag: 95*

Results for COc1ccc(-c2cc(C(=O)NC3CCCC3)c3ccccc3n2)cc1OC ?
TMEM16A act: inactive; TMEM16A inh: inactive; TAAR1 ag: 8; CRFBP-R2 block: 97*; CRFBP-R2 agonist: 1; TAAR1 antag: 45

What do the screens show for `CC1(C(=O)CSc2nc3ccccc3s2)CCC(=O)O1` (stereo not given)?
TMEM16A act: inactive; TMEM16A inh: 100*; TAAR1 ag: 6; CRFBP-R2 block: 6; CRFBP-R2 agonist: -1; TAAR1 antag: -13

Results for O=c1[nH][nH]c(C(F)(F)F)c1C=NCc1cccc(Cl)c1 ?
TMEM16A act: inactive; TMEM16A inh: inactive; TAAR1 ag: 43*; CRFBP-R2 block: -6; CRFBP-R2 agonist: -1; TAAR1 antag: 11

How did CCN(CC)c1ccc(C=Nc2ccc(N(C)C)cc2)c(O)c1 do in these assays?
TMEM16A act: inactive; TMEM16A inh: inactive; TAAR1 ag: 5; CRFBP-R2 block: -61; CRFBP-R2 agonist: 51*; TAAR1 antag: -2

How did CCOCCCNC(=O)C(c1ccc(OC)cc1)N(Cc1ccc2c(c1)OCO2)C(=O)c1cnccn1 (stereo not given) do in these assays?
TMEM16A act: inactive; TMEM16A inh: inactive; TAAR1 ag: 3; CRFBP-R2 block: -1; CRFBP-R2 agonist: -1; TAAR1 antag: -1

How did CC(C)NC(=O)Nc1ccc2c(c1)C(=O)N([C@H](C)CO)C[C@H](C)[C@@H](CN(C)S(=O)(=O)c1ccc(F)cc1)O2 do in these assays?
TMEM16A act: inactive; TAAR1 ag: 19; CRFBP-R2 block: 5; CRFBP-R2 agonist: -1; TAAR1 antag: 9

How did COc1ccc(-n2c(O)c(/C=C3\C=Nc4ccccc43)c(=O)[nH]c2=O)cc1 do in these assays?
TMEM16A act: inactive; TAAR1 ag: 11; CRFBP-R2 block: -56; CRFBP-R2 agonist: 76*; TAAR1 antag: 5

What do the screens show for `COc1cccc(CNS(=O)(=O)c2ccc3c(c2)CCN3C(=O)C2CC2)c1`?
TMEM16A act: inactive; TMEM16A inh: inactive; TAAR1 ag: 8; CRFBP-R2 block: 9; CRFBP-R2 agonist: 0; TAAR1 antag: 17

What do the screens show for `COc1ccc2oc(C(=O)OCC(=O)Nc3ccc(NC(C)=O)cc3)c(C)c2c1`?
TMEM16A act: inactive; TMEM16A inh: inactive; TAAR1 ag: 1; CRFBP-R2 block: -12; CRFBP-R2 agonist: 4; TAAR1 antag: 2
